Biological target: Receptor-type tyrosine-protein phosphatase F (Homo sapiens) (UniProt P10586)
Experiment: Inhibitory activity against phosphatase (LAR) at a concentration of 100 uM
Outline: (§1)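 Purified recombinant human enzyme constructs; PTP1B is a C-terminally truncated soluble form, tested alongside LAR and SHP-2. Activity is read as the initial rate of p-nitrophenyl phosphate (pNPP) hydrolysis and reported as percent inhibition. PTP1B is tested at 100, 10 and 1 µM, or 10 and 1 µM in the salicylate series; LAR and SHP-2 at 100 µM.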

Sequence of Receptor-type tyrosine-protein phosphatase F (Homo sapiens) (P10586 whole entry): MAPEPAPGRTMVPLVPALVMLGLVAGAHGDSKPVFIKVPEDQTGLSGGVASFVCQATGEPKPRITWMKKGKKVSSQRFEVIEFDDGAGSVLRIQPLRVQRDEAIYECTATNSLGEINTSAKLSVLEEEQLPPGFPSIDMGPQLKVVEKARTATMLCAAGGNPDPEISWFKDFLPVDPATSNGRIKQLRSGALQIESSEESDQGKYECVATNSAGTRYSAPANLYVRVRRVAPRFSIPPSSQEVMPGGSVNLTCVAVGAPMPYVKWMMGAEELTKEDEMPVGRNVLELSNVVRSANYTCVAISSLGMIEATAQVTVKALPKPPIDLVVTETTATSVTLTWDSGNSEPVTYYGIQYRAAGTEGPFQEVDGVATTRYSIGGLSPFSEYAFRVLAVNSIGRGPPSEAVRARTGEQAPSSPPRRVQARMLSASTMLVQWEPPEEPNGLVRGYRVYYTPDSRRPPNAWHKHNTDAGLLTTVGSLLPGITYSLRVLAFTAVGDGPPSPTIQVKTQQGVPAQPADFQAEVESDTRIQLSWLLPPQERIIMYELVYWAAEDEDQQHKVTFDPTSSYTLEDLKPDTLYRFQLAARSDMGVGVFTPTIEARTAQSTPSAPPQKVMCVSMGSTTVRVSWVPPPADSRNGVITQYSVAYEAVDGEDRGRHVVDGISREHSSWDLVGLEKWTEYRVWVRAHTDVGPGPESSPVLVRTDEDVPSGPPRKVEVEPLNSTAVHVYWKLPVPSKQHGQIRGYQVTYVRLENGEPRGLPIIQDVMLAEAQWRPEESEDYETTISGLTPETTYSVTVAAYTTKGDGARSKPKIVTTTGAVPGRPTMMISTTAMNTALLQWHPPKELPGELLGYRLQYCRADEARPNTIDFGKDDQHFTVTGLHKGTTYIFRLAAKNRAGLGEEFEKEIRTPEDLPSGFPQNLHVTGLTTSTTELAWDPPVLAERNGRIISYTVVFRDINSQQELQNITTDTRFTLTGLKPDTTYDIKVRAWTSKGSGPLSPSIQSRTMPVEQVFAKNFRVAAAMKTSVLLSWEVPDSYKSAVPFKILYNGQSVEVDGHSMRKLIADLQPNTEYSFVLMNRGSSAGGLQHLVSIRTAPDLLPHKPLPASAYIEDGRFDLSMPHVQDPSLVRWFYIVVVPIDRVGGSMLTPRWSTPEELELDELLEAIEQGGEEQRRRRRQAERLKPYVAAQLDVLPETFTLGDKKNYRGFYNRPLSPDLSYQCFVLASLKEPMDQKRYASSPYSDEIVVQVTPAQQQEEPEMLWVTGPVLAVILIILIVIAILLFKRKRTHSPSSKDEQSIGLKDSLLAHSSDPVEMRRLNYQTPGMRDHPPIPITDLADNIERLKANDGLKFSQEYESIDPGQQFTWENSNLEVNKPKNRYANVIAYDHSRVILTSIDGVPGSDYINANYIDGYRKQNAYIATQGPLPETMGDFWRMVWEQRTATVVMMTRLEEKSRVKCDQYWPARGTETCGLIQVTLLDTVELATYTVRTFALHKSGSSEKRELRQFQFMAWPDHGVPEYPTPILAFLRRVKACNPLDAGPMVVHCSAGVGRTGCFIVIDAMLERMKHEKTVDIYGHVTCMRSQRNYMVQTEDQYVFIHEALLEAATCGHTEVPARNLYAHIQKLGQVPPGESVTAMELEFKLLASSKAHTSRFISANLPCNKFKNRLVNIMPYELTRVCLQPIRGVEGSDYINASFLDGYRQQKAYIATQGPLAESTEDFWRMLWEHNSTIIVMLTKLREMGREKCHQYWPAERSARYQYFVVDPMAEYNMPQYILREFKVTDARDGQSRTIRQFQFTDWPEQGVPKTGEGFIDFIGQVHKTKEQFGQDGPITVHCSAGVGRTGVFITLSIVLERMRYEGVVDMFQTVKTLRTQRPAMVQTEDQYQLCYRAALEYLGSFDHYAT

In order of rising inhibition:
1. CCCCCNC(=O)[C@H](Cc1ccc(OCC(=O)O)c(C(=O)O)c1)NC(=O)[C@H](Cc1ccccc1)NC(=O)Cc1c[nH]c2ccccc12  0%
2. CCCCCNC(=O)[C@H](Cc1ccc(OCC(=O)O)c(C(=O)O)c1)NC(=O)[C@H](Cc1ccccc1)NC(=O)CSc1nc[nH]n1  0%
3. CCCCCNC(=O)[C@H](Cc1ccc(OCC(=O)O)c(C(=O)O)c1)NC(=O)[C@H](Cc1ccccc1)NC(C)=O  0%
4. CCCCCNC(=O)[C@H](Cc1ccc(OCC(=O)O)c(C(=O)O)c1)NC(=O)[C@H](Cc1ccccc1)NC(=O)CSc1c[nH]nn1  0%
5. CCCCCNC(=O)[C@H](Cc1ccc(OCC(=O)O)c(C(=O)O)c1)NC(=O)[C@H](Cc1ccccc1)NC(=O)C[S+]([O-])c1nc[nH]n1 (some centres undefined)  0%
6. CCCCCNC(=O)[C@H](Cc1ccc(OCC(=O)O)c(C(=O)O)c1)NC(=O)[C@H](Cc1ccccc1)NC(=O)CCNC(=O)OC(C)(C)C  0%
7. CCCCCNC(=O)[C@H](Cc1ccc(OCC(=O)O)c(C(=O)O)c1)NC(=O)[C@H](COCOC)NC(=O)OC(C)(C)C  2%
8. CCCCCNC(=O)[C@H](Cc1ccc(OCC(=O)O)c(C(=O)O)c1)NC(=O)[C@H](Cc1ccccc1)NC(=O)Cc1ccc(O)cc1  7%

System: not listed separately
Experiment: Uptake of 2-DOG (2-deoxyglucose) into L6 myocytes in the presence of half-maximal concentration of insulin at 100 uM
Format: functional, Rattus norvegicus
Outline: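 L6 myotubes are exposed to compound at 100 µM with 10 nM insulin, a dose eliciting about 50% of maximal uptake. The initial rate of 2-[3H]deoxyglucose uptake is measured, with L-[14C]glucose marking extracellular space, and normalized to recovered lysate protein. Net insulin-dependent transport with inhibitor is expressed as a percent of that without inhibitor.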

In order of falling “Control Uptake” value:
1. CCCCCNC(=O)[C@H](Cc1ccc(OCC(=O)O)c(C(=O)O)c1)NC(=O)[C@H](Cc1ccccc1)NC(=O)Cc1ccc(O)cc1  96%
2. CCCCCNC(=O)[C@H](Cc1ccc(OCC(=O)O)c(C(=O)O)c1)NC(=O)[C@H](Cc1ccccc1)NC(C)=O  95%
3. CCCCCNC(=O)[C@H](Cc1ccc(OCC(=O)O)c(C(=O)O)c1)NC(=O)[C@H](Cc1ccccc1)NC(=O)C[S+]([O-])c1nc[nH]n1 (some centres undefined)  92%
4. CCCCCNC(=O)[C@H](Cc1ccc(OCC(=O)O)c(C(=O)O)c1)NC(=O)[C@H](Cc1ccccc1)NC(=O)CCNC(=O)OC(C)(C)C  88%
5. CCCCCNC(=O)[C@H](Cc1ccc(OCC(=O)O)c(C(=O)O)c1)NC(=O)[C@H](Cc1ccccc1)NC(=O)CSc1c[nH]nn1  86%
6. CCCCCNC(=O)[C@H](Cc1ccc(OCC(=O)O)c(C(=O)O)c1)NC(=O)[C@H](Cc1ccccc1)NC(=O)CSc1nc[nH]n1  80%
7. CCCCCNC(=O)[C@H](Cc1ccc(OCC(=O)O)c(C(=O)O)c1)NC(=O)[C@H](Cc1ccccc1)NC(=O)Cc1c[nH]c2ccccc12  73%
8. CCCCCNC(=O)[C@H](Cc1ccc(OCC(=O)O)c(C(=O)O)c1)NC(=O)[C@H](COCOC)NC(=O)OC(C)(C)C  70%

Biological target: T1, Tyrosine-protein phosphatase non-receptor type 11 (Homo sapiens) (UniProt Q06124)
T1 sequence (whole entry): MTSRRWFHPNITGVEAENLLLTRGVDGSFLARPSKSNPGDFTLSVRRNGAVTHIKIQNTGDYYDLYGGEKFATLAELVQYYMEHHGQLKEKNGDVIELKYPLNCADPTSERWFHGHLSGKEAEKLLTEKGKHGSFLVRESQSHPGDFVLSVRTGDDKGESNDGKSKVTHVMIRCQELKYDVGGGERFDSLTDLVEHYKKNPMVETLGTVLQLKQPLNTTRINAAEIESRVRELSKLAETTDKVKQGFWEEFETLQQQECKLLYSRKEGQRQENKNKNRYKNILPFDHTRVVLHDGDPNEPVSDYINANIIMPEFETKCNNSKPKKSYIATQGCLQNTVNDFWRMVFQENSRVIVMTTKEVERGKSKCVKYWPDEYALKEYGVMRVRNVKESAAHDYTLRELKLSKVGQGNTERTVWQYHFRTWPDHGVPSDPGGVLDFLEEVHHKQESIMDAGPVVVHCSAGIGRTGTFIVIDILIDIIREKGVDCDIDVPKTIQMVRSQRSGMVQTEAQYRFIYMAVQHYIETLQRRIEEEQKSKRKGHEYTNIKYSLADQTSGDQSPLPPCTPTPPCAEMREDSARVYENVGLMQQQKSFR
Experiment: Inhibition of recombinant human phosphatase (SHP-2) at a concentration of 100 uM
Outline: as §1

In order of rising inhibition:
1. CCCCCNC(=O)[C@H](Cc1ccc(OCC(=O)O)c(C(=O)O)c1)NC(=O)[C@H](Cc1ccccc1)NC(=O)CSc1c[nH]nn1  5%
2. CCCCCNC(=O)[C@H](Cc1ccc(OCC(=O)O)c(C(=O)O)c1)NC(=O)[C@H](Cc1ccccc1)NC(=O)CSc1nc[nH]n1  6%
3. CCCCCNC(=O)[C@H](Cc1ccc(OCC(=O)O)c(C(=O)O)c1)NC(=O)[C@H](Cc1ccccc1)NC(C)=O  13%
4. CCCCCNC(=O)[C@H](Cc1ccc(OCC(=O)O)c(C(=O)O)c1)NC(=O)[C@H](Cc1ccccc1)NC(=O)C[S+]([O-])c1nc[nH]n1 (some centres undefined)  17%
5. CCCCCNC(=O)[C@H](Cc1ccc(OCC(=O)O)c(C(=O)O)c1)NC(=O)[C@H](Cc1ccccc1)NC(=O)CCNC(=O)OC(C)(C)C  19%
6. CCCCCNC(=O)[C@H](Cc1ccc(OCC(=O)O)c(C(=O)O)c1)NC(=O)[C@H](Cc1ccccc1)NC(=O)Cc1ccc(O)cc1  34%
7. CCCCCNC(=O)[C@H](Cc1ccc(OCC(=O)O)c(C(=O)O)c1)NC(=O)[C@H](Cc1ccccc1)NC(=O)Cc1c[nH]c2ccccc12  38%

Biological target: T2, Tyrosine-protein phosphatase non-receptor type 1 (Homo sapiens) (UniProt P18031)
T2 sequence (whole entry): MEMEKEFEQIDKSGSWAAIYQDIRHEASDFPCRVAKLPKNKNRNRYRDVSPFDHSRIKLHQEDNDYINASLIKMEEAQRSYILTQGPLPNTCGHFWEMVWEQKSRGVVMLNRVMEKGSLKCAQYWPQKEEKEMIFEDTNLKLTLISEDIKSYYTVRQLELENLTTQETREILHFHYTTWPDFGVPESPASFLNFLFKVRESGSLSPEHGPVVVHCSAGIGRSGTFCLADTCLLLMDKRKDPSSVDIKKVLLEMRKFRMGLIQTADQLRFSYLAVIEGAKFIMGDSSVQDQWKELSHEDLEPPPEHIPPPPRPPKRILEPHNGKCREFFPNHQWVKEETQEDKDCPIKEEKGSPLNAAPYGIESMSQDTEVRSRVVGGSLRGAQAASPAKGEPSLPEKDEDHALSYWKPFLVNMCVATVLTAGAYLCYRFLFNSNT
Experiment: Inhibitory activity against human protein tyrosine phosphatase 1B (PTP1B) at a concentration of 1 uM
Outline: as §1

In order of falling inhibition:
1. CCCCCNC(=O)[C@H](Cc1ccc(OCC(=O)O)c(C(=O)O)c1)NC(=O)[C@H](Cc1ccccc1)NC(=O)CSc1c[nH]nn1  49%
2. CCCCCNC(=O)[C@H](Cc1ccc(OCC(=O)O)c(C(=O)O)c1)NC(=O)[C@H](Cc1ccccc1)NC(=O)Cc1c[nH]c2ccccc12  47%
3. CCCCCNC(=O)[C@H](Cc1ccc(OCC(=O)O)c(C(=O)O)c1)NC(=O)[C@H](Cc1ccccc1)NC(=O)Cc1ccc(O)cc1  46%
4. CCCCCNC(=O)[C@H](Cc1ccc(OCC(=O)O)c(C(=O)O)c1)NC(=O)[C@H](Cc1ccccc1)NC(=O)C[S+]([O-])c1nc[nH]n1 (some centres undefined)  40%
5. CCCCCNC(=O)[C@H](Cc1ccc(OCC(=O)O)c(C(=O)O)c1)NC(=O)[C@H](Cc1ccccc1)NC(=O)CSc1nc[nH]n1  36%
6. CCCCCNC(=O)[C@H](Cc1ccc(OCC(=O)O)c(C(=O)O)c1)NC(=O)[C@H](Cc1ccccc1)NC(C)=O  28%
7. CCCCCNC(=O)[C@H](Cc1ccc(OCC(=O)O)c(C(=O)O)c1)NC(=O)[C@H](Cc1ccccc1)NC(=O)CCNC(=O)OC(C)(C)C  19%
8. CCCCCNC(=O)[C@H](Cc1ccc(OCC(=O)O)c(C(=O)O)c1)NC(=O)[C@H](COCOC)NC(=O)OC(C)(C)C  16%

Biological target: T2, Tyrosine-protein phosphatase non-receptor type 1 (Homo sapiens)
Experiment: Inhibitory activity against human protein tyrosine phosphatase 1B (PTP1B) at a concentration of 10 uM
Outline: as §1

In order of falling inhibition:
1. CCCCCNC(=O)[C@H](Cc1ccc(OCC(=O)O)c(C(=O)O)c1)NC(=O)[C@H](Cc1ccccc1)NC(=O)Cc1c[nH]c2ccccc12  88%
2. CCCCCNC(=O)[C@H](Cc1ccc(OCC(=O)O)c(C(=O)O)c1)NC(=O)[C@H](Cc1ccccc1)NC(=O)CSc1c[nH]nn1  88%
3. CCCCCNC(=O)[C@H](Cc1ccc(OCC(=O)O)c(C(=O)O)c1)NC(=O)[C@H](Cc1ccccc1)NC(=O)Cc1ccc(O)cc1  88%
4. CCCCCNC(=O)[C@H](Cc1ccc(OCC(=O)O)c(C(=O)O)c1)NC(=O)[C@H](Cc1ccccc1)NC(=O)C[S+]([O-])c1nc[nH]n1 (some centres undefined)  85%
5. CCCCCNC(=O)[C@H](Cc1ccc(OCC(=O)O)c(C(=O)O)c1)NC(=O)[C@H](Cc1ccccc1)NC(=O)CSc1nc[nH]n1  82%
6. CCCCCNC(=O)[C@H](Cc1ccc(OCC(=O)O)c(C(=O)O)c1)NC(=O)[C@H](Cc1ccccc1)NC(C)=O  77%
7. CCCCCNC(=O)[C@H](Cc1ccc(OCC(=O)O)c(C(=O)O)c1)NC(=O)[C@H](Cc1ccccc1)NC(=O)CCNC(=O)OC(C)(C)C  75%
8. CCCCCNC(=O)[C@H](Cc1ccc(OCC(=O)O)c(C(=O)O)c1)NC(=O)[C@H](COCOC)NC(=O)OC(C)(C)C  51%

Source: ChEMBL document CHEMBL1136635, “Modification of the N-terminus of peptidomimetic protein tyrosine phosphatase 1B (PTP1B) inhibitors: identification of analogues with cellular activity” (Bioorg Med Chem Lett, 2003)
